Assay results collected from several papers.
Protocols differ between the studies behind these lines. pEC50, pIC50, pKi: −log10 of the molar value.
Target: Sodium-dependent noradrenaline transporter (SLC6A2, Homo sapiens, UniProt P23975)

CN[C@@H](C)C(=O)c1ccccc1 — pEC50 (calcium signal, agonist, fluorescence): 6.92
COc1cc(C(=O)N2CC[C@@H](O)[C@@H](N)C2)cc2nc(-c3cc4ccccc4n3CC3CC3)n(C)c12 — pIC50 (transporter uptake, inhibitor): 4.70
CCCC[C@@H](NC(=O)[C@@H](N)Cc1ccc(O)cc1)C(=O)NCC(=O)N[C@@H](Cc1ccc(F)cc1)C(=O)N(C)CCC[C@@]1(c2ccc(F)cc2)OCc2cc(C#N)ccc21 — pKi (ligand displacement, radioligand): 5.62
C=CCN1CC[C@]23c4c5ccc(O)c4O[C@H]2C(=O)CC[C@]3(O)[C@H]1C5 — pKi (ligand displacement, radioligand): < 5.15
C[C@@H](NC(=O)[C@@H](N)Cc1ccc(O)cc1)C(=O)NCC(=O)N[C@@H](Cc1ccccc1)C(=O)N(C)CCC[C@@]1(c2ccc(F)cc2)OCc2cc(C#N)ccc21 — pKi (ligand displacement, radioligand): 6.12
CNc1nc(C#Cc2ccc(Cl)s2)nc2c1ncn2[C@@H]1O[C@H](C(=O)OC)[C@@H](O)[C@H]1O — pKi (ligand displacement, radioligand; cell membranes): < 5.00
C[C@H](N)Cn1ncc2ccc3c(c21)CCCO3 — pKi (ligand displacement, radioligand): < 4.00
CNC(C)(C)C(=O)c1ccccc1 — pEC50 (calcium signal, agonist, fluorescence): 6.82
CNc1nc(C#Cc2ccc(Br)s2)nc2c1ncn2[C@H]1[C@H](O)[C@H](O)[C@]2(C(=O)OC)C[C@H]12 — pKi (ligand displacement, radioligand; cell membranes): < 5.00
